Among the data in ChEMBL document CHEMBL4014350, “Alkoxyurea-Based Histone Deacetylase Inhibitors Increase Cisplatin Potency in Chemoresistant Cancer Cell Lines” (J Med Chem, 2017) are CI, Ratio IC50 and IC50 values, retold here.

Assay [1] concerns CAL-27. In words: Potentiation of 2 uM cisplatin-induced cytotoxicity against human CAL27 cells assessed as decrease in cell viability by measuring combination index at 700 uM preincubated for 48 hrs followed by cisplatin treatment measured after 72 hrs by MTT assay. The assay is classed as functional. To be noted: in the assay text read “at 700 nM” for “at 700 uM”. Summed up: (§1)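 HDAC inhibitor was added 48 h before cisplatin, then cells were exposed to cisplatin for 72 h and viability was read by MTT assay. Combination index was computed by the Chou–Talalay method: CI > 1 is antagonism, CI = 1 additive, CI < 0.9 synergism. Points with fraction affected below 0.20 were flagged.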
For orientation: Formazan colour is commonly taken as a measure of viable cells.

For assay [2], the system named is CAL-27. Nature of the assay: Potentiation of 2 uM cisplatin-induced cytotoxicity against human CAL27 cells assessed as decrease in cell viability by measuring combination index at 800 uM preincubated for 48 hrs followed by cisplatin treatment measured after 72 hrs by MTT assay. The assay is classed as functional. To be noted: in the assay text read “at 800 nM” for “at 800 uM”. Summed up:
as §1

Assay [3] addresses T1, Histone deacetylase 1/6 (Homo sapiens) (UniProt Q13547+Q9UBN7). In words: Inhibition of HDAC1/HDAC6 in human Cal27CisR cells assessed as potentiation of 20 uM cisplatin-induced cytotoxicity by measuring combination index at 700 nM preincubated for 48 hrs followed by cisplatin treatment measured after 72 hrs by MTT assay.
For a further assay, the species on record is Homo sapiens. Nature of the assay: Selectivity ratio of IC50 for HDAC in human A2780 cells to IC50 for HDAC in human A2780CisR cells. The format is cell-based.
The target of assay [4] is T1, Histone deacetylase 1/6 (Homo sapiens). In words: Inhibition of HDAC1/HDAC6 in human Cal27CisR cells assessed as potentiation of 20 uM cisplatin-induced cytotoxicity by measuring combination index at 500 nM preincubated for 48 hrs followed by cisplatin treatment measured after 72 hrs by MTT assay.
Assay [5] shares this target. Nature of the assay: Inhibition of HDAC1/HDAC6 in human Cal27CisR cells assessed as potentiation of 10 uM cisplatin-induced cytotoxicity by measuring combination index at 800 nM preincubated for 48 hrs followed by cisplatin treatment measured after 72 hrs by MTT assay.
A short description of assay [6]: Antiproliferative activity against human Cal27CisR cells measured after 72 hrs by MTT assay. The format is functional, cell-based.
Assay [7] relates to CAL-27. In words: Potentiation of 5 uM cisplatin-induced cytotoxicity against human CAL27 cells assessed as decrease in cell viability by measuring combination index at 800 uM preincubated for 48 hrs followed by cisplatin treatment measured after 72 hrs by MTT assay. The format is functional. As to conditions: in the assay text read “at 800 nM” for “at 800 uM”. Summed up: as §1

Assay [8] relates to CAL-27. In words: Potentiation of 1 uM cisplatin-induced cytotoxicity against human CAL27 cells assessed as decrease in cell viability by measuring combination index at 700 uM preincubated for 48 hrs followed by cisplatin treatment measured after 72 hrs by MTT assay. The format is functional. Summed up:
as §1

The target in assay [9] is T1, Histone deacetylase 1/6 (Homo sapiens). In words: Inhibition of HDAC1/HDAC6 in human Cal27CisR cells assessed as potentiation of 5 uM cisplatin-induced cytotoxicity by measuring combination index at 500 uM preincubated for 48 hrs followed by cisplatin treatment measured after 72 hrs by MTT assay. The format is cell-based. The method, boiled down: (§2)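 Cal27 and cisplatin-resistant Cal27CisR cells were preincubated with the HDAC inhibitor for 48 h, then given cisplatin in combination. Viability was read by MTT after 72 h. The combination index was computed by the Chou–Talalay method: CI > 1 is antagonism, CI = 1 is additive, and CI < 0.9 is synergism. Points with fraction affected below 0.20 were flagged.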

The test system of assay [10] is CAL-27. In words: Potentiation of 1 uM cisplatin-induced cytotoxicity against human CAL27 cells assessed as decrease in cell viability by measuring combination index at 500 uM preincubated for 48 hrs followed by cisplatin treatment measured after 72 hrs by MTT assay. The format is functional. The method, boiled down:
as §1

Assay [11] has as its system CAL-27. In words: Potentiation of 2 uM cisplatin-induced cytotoxicity against human CAL27 cells assessed as decrease in cell viability by measuring combination index at 500 uM preincubated for 48 hrs followed by cisplatin treatment measured after 72 hrs by MTT assay. The assay is classed as functional. To be noted: in the assay text read “at 500 nM” for “at 500 uM”. The method, boiled down:
as §1

Assay [12] deals with T1, Histone deacetylase 1/6 (Homo sapiens). Nature of the assay: Inhibition of HDAC1/HDAC6 in human Cal27CisR cells assessed as potentiation of 10 uM cisplatin-induced cytotoxicity by measuring combination index at 700 nM preincubated for 48 hrs followed by cisplatin treatment measured after 72 hrs by MTT assay.
Assay [13] is described as follows: Inhibition of HDAC in human CAL27 cells using Boc-Lys(epsilon-Ac)-AMC as substrate preincubated for 18 hrs followed by substrate addition measured after 3 hrs by fluorescence assay. The format is cell-based. As to conditions: CAL-27.
The target of assay [14] is T1, Histone deacetylase 1/6 (Homo sapiens). In words: Inhibition of HDAC1/HDAC6 in human Cal27CisR cells assessed as potentiation of 5 uM cisplatin-induced cytotoxicity by measuring combination index at 700 uM preincubated for 48 hrs followed by cisplatin treatment measured after 72 hrs by MTT assay. The format is cell-based. The method, boiled down: as §2
The test system of assay [15] is CAL-27. In words: Potentiation of 5 uM cisplatin-induced cytotoxicity against human CAL27 cells assessed as decrease in cell viability by measuring combination index at 600 uM preincubated for 48 hrs followed by cisplatin treatment measured after 72 hrs by MTT assay. The assay is classed as functional. To be noted: in the assay text read “at 600 nM” for “at 600 uM”. The method, boiled down:
as §1

Another assay concerns A2780cisR. In words: Antiproliferative activity against human A2780cisR cells measured after 72 hrs by MTT assay. The format is functional, cell-based.
The test system of assay [16] is CAL-27. In words: Potentiation of 0.316 uM cisplatin-induced cytotoxicity against human CAL27 cells assessed as decrease in cell viability by measuring combination index at 800 uM preincubated for 48 hrs followed by cisplatin treatment measured after 72 hrs by MTT assay. The assay is classed as functional. To be noted: in the assay text read “at 800 nM” for “at 800 uM”. The method, boiled down: as §2

The test system of assay [17] is CAL-27. Nature of the assay: Potentiation of 2 uM cisplatin-induced cytotoxicity against human CAL27 cells assessed as decrease in cell viability by measuring combination index at 600 uM preincubated for 48 hrs followed by cisplatin treatment measured after 72 hrs by MTT assay. The format is functional. As to conditions: in the assay text read “at 600 nM” for “at 600 uM”. The method, boiled down: as §1

Assay [18] is described as follows: Antiproliferative activity against human Med8A cells after 72 hrs by Celltiter-Glo assay. The format is functional, cell-based. (ATP-based viability assays read luminescence as a measure of living cells.)
The subject of assay [19] is CAL-27. In words: Potentiation of 0.5 uM cisplatin-induced cytotoxicity against human CAL27 cells assessed as decrease in cell viability measuring combination index at 700 uM preincubated for 48 hrs followed by cisplatin treatment measured after 72 hrs by MTT assay. The assay is classed as functional. As to conditions: in the assay text read “at 700 nM” for “at 700 uM”. Summed up:
as §2

For assay [20], the target named is T1, Histone deacetylase 1/6 (Homo sapiens). Nature of the assay: Inhibition of HDAC1/HDAC6 in human Cal27CisR cells assessed as potentiation of 20 uM cisplatin-induced cytotoxicity by measuring combination index at 600 nM preincubated for 48 hrs followed by cisplatin treatment measured after 72 hrs by MTT assay.
For assay [21], the system named is CAL-27. Nature of the assay: Antiproliferative activity against human CAL27 cells measured after 72 hrs by MTT assay. To be noted: CAL-27, 72 h. The format is functional, cell-based.
The test system of assay [22] is CAL-27. In words: Potentiation of 5 uM cisplatin-induced cytotoxicity against human CAL27 cells assessed as decrease in cell viability by measuring combination index at 700 uM preincubated for 48 hrs followed by cisplatin treatment measured after 72 hrs by MTT assay. As to conditions: in the assay text read “at 700 nM” for “at 700 uM”. The assay is classed as functional. The method, boiled down: as §1

T1 sequence (Q13547 whole entry, looked up): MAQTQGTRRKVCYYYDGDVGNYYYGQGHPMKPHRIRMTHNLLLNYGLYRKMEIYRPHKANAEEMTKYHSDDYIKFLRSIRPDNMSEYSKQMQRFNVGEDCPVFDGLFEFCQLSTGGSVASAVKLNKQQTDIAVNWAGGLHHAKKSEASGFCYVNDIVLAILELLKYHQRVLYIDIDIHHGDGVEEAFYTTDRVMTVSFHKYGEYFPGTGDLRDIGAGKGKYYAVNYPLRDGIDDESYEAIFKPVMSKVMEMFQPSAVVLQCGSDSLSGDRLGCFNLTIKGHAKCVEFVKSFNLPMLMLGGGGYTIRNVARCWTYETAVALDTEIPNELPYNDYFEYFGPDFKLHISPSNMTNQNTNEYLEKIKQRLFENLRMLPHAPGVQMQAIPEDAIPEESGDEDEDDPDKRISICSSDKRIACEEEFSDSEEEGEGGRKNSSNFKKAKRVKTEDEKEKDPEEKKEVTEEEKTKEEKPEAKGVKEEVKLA
T1 sequence (Q9UBN7 whole entry, looked up): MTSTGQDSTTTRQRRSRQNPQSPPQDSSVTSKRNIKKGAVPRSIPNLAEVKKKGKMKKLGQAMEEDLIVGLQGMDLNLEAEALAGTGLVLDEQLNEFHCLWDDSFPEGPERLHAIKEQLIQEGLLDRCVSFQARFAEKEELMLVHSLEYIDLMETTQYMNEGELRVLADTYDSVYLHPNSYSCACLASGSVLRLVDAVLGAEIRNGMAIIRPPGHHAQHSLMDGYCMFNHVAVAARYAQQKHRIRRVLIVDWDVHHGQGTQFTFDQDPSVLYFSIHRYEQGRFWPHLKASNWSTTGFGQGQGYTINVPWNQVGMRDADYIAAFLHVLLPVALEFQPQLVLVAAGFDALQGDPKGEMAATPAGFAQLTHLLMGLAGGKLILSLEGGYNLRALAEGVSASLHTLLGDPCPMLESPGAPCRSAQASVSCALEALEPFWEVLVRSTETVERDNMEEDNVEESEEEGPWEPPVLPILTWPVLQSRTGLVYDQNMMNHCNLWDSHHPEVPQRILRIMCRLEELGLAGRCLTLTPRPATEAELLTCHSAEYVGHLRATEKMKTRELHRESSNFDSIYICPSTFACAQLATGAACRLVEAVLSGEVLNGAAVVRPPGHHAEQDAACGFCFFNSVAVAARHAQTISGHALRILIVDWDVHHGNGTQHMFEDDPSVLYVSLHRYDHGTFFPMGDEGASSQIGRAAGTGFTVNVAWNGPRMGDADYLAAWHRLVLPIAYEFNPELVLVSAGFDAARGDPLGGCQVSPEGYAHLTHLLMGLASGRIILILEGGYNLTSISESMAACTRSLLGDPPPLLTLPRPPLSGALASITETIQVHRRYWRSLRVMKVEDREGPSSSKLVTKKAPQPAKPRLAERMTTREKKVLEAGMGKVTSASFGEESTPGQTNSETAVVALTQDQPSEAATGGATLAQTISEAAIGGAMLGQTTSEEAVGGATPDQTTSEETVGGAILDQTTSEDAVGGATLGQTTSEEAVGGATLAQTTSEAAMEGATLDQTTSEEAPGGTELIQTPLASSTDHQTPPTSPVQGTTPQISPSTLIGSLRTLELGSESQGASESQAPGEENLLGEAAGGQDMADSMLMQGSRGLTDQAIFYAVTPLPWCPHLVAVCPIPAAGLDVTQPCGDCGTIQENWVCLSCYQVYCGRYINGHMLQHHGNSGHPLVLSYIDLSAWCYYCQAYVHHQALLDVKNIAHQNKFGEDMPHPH

In the case of `COc1cc(NC(=O)NOCCCCCC(=O)NO)c2nc(OC)cc(C)c2c1`, the CI was 0.6 with CAL-27 [1]; 0.66 in the assay with CAL-27 [2]; 0.21 in [3]; 0.2 in [4]; 0.23 in assay [5]; 0.69 in the assay on CAL-27 [7]. Also, the CI is 0.61 in the assay on CAL-27 [8]; 0.19 in assay [9]; 0.5 in the assay with CAL-27 [10]; 0.42 with CAL-27 [11]; 0.2 in [12]; 0.23 in [14]. For the same compound, the CI in the assay on CAL-27 [15] amounted to 0.49; with CAL-27 [16], 0.84; with CAL-27 [17], 0.49; in the assay on CAL-27 [19], 0.7; in assay [20], 0.19; with CAL-27 [22] it was 0.64. In the assay listed under Homo sapiens, the Ratio IC50 lay within 2 to 3.4. Moreover, the IC50 – broadly, the concentration at which inhibition is half-maximal – in assay [6] is 1300 nM; in assay [13] it was 500 nM; in the assay with A2780cisR, 400 nM; in assay [18], 590 nM; in the assay on CAL-27 [21], 1000 nM.

As to `COc1cc(NC(=O)NOCCCCCC(=O)NO)c2nccc(C)c2c1`, the CI amounted to 0.36 with CAL-27 [1]; 0.38 in the assay with CAL-27 [2]; 0.25 in [3]; 0.26 in [4]; 0.23 in assay [5]; 0.38 with CAL-27 [7]. Further, the CI with CAL-27 [8] worked out at 0.43; in assay [9], 0.28; with CAL-27 [10], 0.37; in the assay on CAL-27 [11] it was 0.27; in assay [12], 0.21; in [14] it was 0.21. In addition, the CI was found to be 0.33 in the assay on CAL-27 [15]; 0.56 in the assay with CAL-27 [16]; 0.26 with CAL-27 [17]; 0.57 in the assay on CAL-27 [19]; 0.21 in [20]; 0.41 in the assay on CAL-27 [22]. The Ratio IC50 in the assay filed under Homo sapiens was in the range of 2 to 3.4. In addition, the concentration for half-maximal inhibition (IC50) was 1300 nM in [6]; 600 nM in assay [13]; 300 nM in the assay with A2780cisR; 600 nM in [18]; 600 nM in the assay with CAL-27 [21].

Regarding `COc1cc(NC(=O)NOCCCCCC(=O)NO)c2ncccc2c1`, the CI with CAL-27 [1] is 0.43; in the assay on CAL-27 [2], 0.43; in assay [3], 0.37; in [4] it was 0.35; in assay [5], 0.35; in the assay with CAL-27 [7], 0.36. For the same compound, the CI with CAL-27 [8] was 0.63; in [9], 0.96; in the assay on CAL-27 [10], 0.67; in the assay on CAL-27 [11], 0.49; in assay [12] it was 0.33; in [14], 0.41. The CI was 0.34 with CAL-27 [15]; under 0.2 with CAL-27 [16]; 0.37 in the assay on CAL-27 [17]; 0.97 in the assay on CAL-27 [19]; 0.37 in assay [20]; 0.32 with CAL-27 [22]. Moreover, the Ratio IC50 in the assay filed under Homo sapiens lay in the range of 2 to 3.4. The half-maximal inhibitory concentration (IC50) in [6] was found to be 1300 nM; in assay [13], 900 nM; with A2780cisR it was 400 nM; in assay [18], 1210 nM; in the assay with CAL-27 [21], 900 nM.
